# From BindingDB's records for doi:10.1016/j.bmcl.2008.10.125 (The University of Queensland, 2008)
# Molecular target: T1, Fe(3+)-Zn(2+) purple acid phosphatase (Phaseolus vulgaris, UniProt P80366)
# T1 sequence (P80366 whole entry): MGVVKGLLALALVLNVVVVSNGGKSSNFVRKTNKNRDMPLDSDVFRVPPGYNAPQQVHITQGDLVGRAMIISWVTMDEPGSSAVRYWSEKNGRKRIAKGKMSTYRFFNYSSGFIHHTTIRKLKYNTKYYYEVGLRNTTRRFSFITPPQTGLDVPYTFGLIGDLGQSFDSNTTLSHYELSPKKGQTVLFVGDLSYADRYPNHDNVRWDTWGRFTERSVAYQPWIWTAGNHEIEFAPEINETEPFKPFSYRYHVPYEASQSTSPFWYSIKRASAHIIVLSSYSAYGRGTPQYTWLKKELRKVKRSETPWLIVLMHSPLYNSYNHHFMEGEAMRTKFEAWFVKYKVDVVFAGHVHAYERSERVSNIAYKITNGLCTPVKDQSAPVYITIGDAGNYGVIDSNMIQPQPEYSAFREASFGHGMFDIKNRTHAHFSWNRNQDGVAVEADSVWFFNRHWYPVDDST
# Experiment: Inhibition of red kidney bean PAP at pH 6.2
# Procedure, shortened: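 Each enzyme was run at its own pH optimum: red kidney bean PAP at pH 6.2 and pig PAP at pH 4.9. IC50 values were determined experimentally. Separate inhibition constants were derived for binding to the free enzyme and to the enzyme–substrate complex.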
row,Ki,SMILES
1,1470 µM,CCCCCCOC(c1cccc2ccccc12)P(=O)(O)O (racemic) [(+/-)-hexyloxy(naphthalen-1-yl)methylphosphonic acid]
2,4 µM,CCCCCCCCCCOC(c1cccc2ccccc12)P(=O)(O)O (racemic) [(+/-)-decyloxy(naphthalen-1-yl)methylphosphonic acid]
3,50 µM,CCCCCCCCOC(c1cccc2ccccc12)P(=O)(O)O (racemic) [(+/-)-naphthalen-1-yl(octyloxy)methylphosphonic acid]
